Assay results as given in ChEMBL document CHEMBL1157428, “Ring-closing metathesis for the synthesis of a highly G-quadruplex selective macrocyclic hexaoxazole having enhanced cytotoxic potency” (Bioorg Med Chem Lett, 2008).
Active and inactive are the calls of the source. The rule behind the calls is not given here.

Experiments:
[1] = Cytotoxicity against human RPMI8402 cells by MTT assay; format: functional, cell-based; conditions: RPMI 8402
[2] = tested on: Salmonidae; test: Binding affinity to salmon testes duplex DNA assessed as transition temperature
Procedure, shortened: (§1)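 Thermal melting. Salmon testes duplex DNA at 15 μM base pairs, with macrocyclic ligand at 15 μM. Telomeric d[T2G3(T2AG3)3A] at 4 μM strand, with macrocyclic ligand at 20 μM. Buffer was 10 mM EPPS pH 7.5, with KCl added to 50 mM total K+. Transition temperature was taken for DNA with and without ligand.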

[3] = species: Homo sapiens; test: Effect on thermal stability of G-quadruplex human telomeric DNA sequence d[T2G3(T2AG3)3A] assessed as transition temperature; procedure, shortened: as §1
[4] = Cytotoxicity against human KB3-1 cells by MTT assay; format: functional, cell-based; conditions: KB 3-1
[5] = tested on: Salmonidae; test: Effect on thermal stability of salmon testes duplex DNA assessed as transition temperature; procedure, shortened: as §1
[6] = Cytotoxicity against human KBV1 cells by MTT assay; format: functional, cell-based; conditions: KB-V1
[7] = species: Homo sapiens; test: Binding affinity to […] human telomeric DNA sequence d[T2G3(T2AG3)3A] assessed as transition temperature; procedure, shortened: as §1
[8] = tested on: P388; test: Cytotoxicity against mouse P388 cells by MTT assay; format: functional, cell-based
[9] = Cytotoxicity against human KBH5.0 cells by MTT assay; format: functional, cell-based; conditions: KBH5.0 cell

Question: With `CC(C)[C@@H]1NC(=O)c2coc(n2)-c2coc(n2)-c2coc(n2)[C@H](C(C)C)NC(=O)c2coc(n2)-c2coc(n2)-c2coc1n2` [HEXAOXAZOLE DIVALINE] as the compound, how does the IC50 [1] read?
Answer: Its IC50 is 410 nM.

Question: What about the Activity [2] of the same compound?
Answer: Its Activity is “inactive”.

Question: What about the Activity [3] of the same compound?
Answer: The Activity was “Active”.

Question: What about the IC50 [4] of the same compound?
Answer: Its IC50 is 300 nM.

Question: And the Activity [5]?
Answer: The Activity was “inactive”.

Question: What about the IC50 [6] of the same compound?
Answer: The IC50 was 8000 nM.

Question: What about the Activity [7] of the same compound?
Answer: The Activity was “Active”.

Question: And the IC50 [8]?
Answer: The IC50 was 500 nM.

Question: And the IC50 [9]?
Answer: Its IC50 is 500 nM.

Question: Which IC50 [1] does the source give for `CC(C)[C@@H]1NC(=O)c2coc(n2)-c2coc(n2)-c2coc(n2)C/C=C/c2coc(n2)-c2coc(n2)-c2coc1n2` here?
Answer: The IC50 was 25 nM.

Question: What about the Activity [2] of the same compound?
Answer: The Activity was “inactive”.

Question: What about the Activity [3] of the same compound?
Answer: The Activity was “Active”.

Question: What about the IC50 [4] of the same compound?
Answer: Its IC50 is 38 nM.

Question: And the Activity [5]?
Answer: Its Activity is “inactive”.

Question: And the IC50 [6]?
Answer: The IC50 was 3300 nM.

Question: And the Activity [7]?
Answer: The Activity was “Active”.

Question: And the IC50 [8]?
Answer: The IC50 was 45 nM.

Question: And the IC50 [9]?
Answer: The IC50 was 43 nM.
